Data set [1] can be described thus: Selectivity ratio of IC50 for PDE6 to IC50 for PDE5. The method in brief: (§1)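 Fold selectivity calculated as PDE11 IC50/PDE5 IC50 or PDE6 IC50/PDE5 IC50, with IC50 values in nM.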
For data set [2], the target named is cGMP-specific 3',5'-cyclic phosphodiesterase (Homo sapiens, UniProt O76074). Briefly: Inhibition of PDE5.
A short description of data set [3]: Selectivity ratio of IC50 for PDE11 to IC50 for PDE5. The method in brief:
as §1

Data set [4] can be described thus: Volume of distribution in rat. In kind it is ADME, organism-based. To be noted: in vivo.
Data set [5] is described as follows: Clearance in rat at 2 mg/kg at pH 5. The format is ADME, organism-based. Further details: dose 2 mg/kg. To be noted: in vivo.
The nature of data set [6]: Solubility of the compound at pH 6.5. In kind it is physicochemical. Conditions: buffer.
The species named for data set [7] is Rattus norvegicus. The data set is described as follows: Unbound volume of distribution in rat. The format is ADME, organism-based. To be noted: in vivo.
A short description of data set [8]: Volume of distribution in dog. In kind it is ADME, organism-based, Canis lupus familiaris. Conditions: in vivo. The method in brief:
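Volume of distribution expressed in L/kg.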

Data set [9] can be described thus: Clearance in dog at 2 mg/kg. In kind it is ADME, organism-based, Canis lupus familiaris. Further details: dose 2 mg/kg. Conditions: in vivo. The method in brief:
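Clearance in mL/min/kg after a 2 mpk dose (n = 3) in vehicle 70% PEG400/20% 0.05 M citrate buffer/10% ethanol, pH 5.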

A short description of data set [10]: Metabolic stability in human liver microsomes assessed as compound remaining after 1 hr. The format is ADME, Microsome. Conditions: read-out: Stability. The method in brief:
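Human liver microsomes; percent parent compound remaining after 1 h incubation.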
Background: Liver microsomes are vesicles of endoplasmic reticulum, rich in cytochrome P450 enzymes.

Data set [11] can be described thus: Oral bioavailability in rat at 2 mg/kg. The format is ADME, organism-based. Conditions: in vivo.

Values after ≈ are worked out from the molar mass of the structure shown.

As a reminder, the IC50 is the concentration needed to halve the response being measured. A low value points to greater potency. As to `CCCOCCn1c(=O)c(N2CCN(CCO)CC2)nc2ncc(-c3ccc(OC)nc3)cc21`, the Ratio IC50 in data set [1] is 245; in data set [3], 1770. The IC50 in [2] worked out at 0.35 nM.

Regarding `CCCOCCn1c(=O)c(N2CCN(CCO)CC2)nc2cnc(-c3ccc(OC)nc3)cc21`, the Ratio IC50 in data set [1] came out at 157; in [3] it was 2460.

In data set [2], `CCCOCCn1c(=O)nc(NC2CCCC(C(=O)O)C2)c2nnc(-c3ccc(OC)nc3)cc21` (stereo unspecified) had an IC50 of 0.01 nM.

On to `COc1ccc(-c2cc3c(nn2)c(N2CCN(CCO)CC2)nc(=O)n3CCOCC(F)(F)F)cn1`, for which the Ratio IC50 was 818 in [1] and greater than 311 in [3]. This compound also returned a half-inhibitory concentration (IC50) in data set [2] of 0.64 nM.

On to `CCOCCn1c(=O)nc(N2CCN(CCO)CC2)c2nnc(-c3ccc(OC)nc3)cc21`, for which the Ratio IC50 in data set [1] came out at 98; in data set [3] it was 286. In data set [2], 2.43 nM corresponded to half-maximal inhibition (IC50).

With `CCCOCCn1c(=O)nc(N2CCN(CCO)CC2)c2ncc(-c3ccc(OC)nc3)cc21`, the Ratio IC50 in [1] was 381; in data set [3] it was greater than 1220. Half-maximal inhibition in data set [2] (IC50) was put at 1.64 nM.

Regarding `CCCOCCn1c(=O)nc(NC2CCC(C(=O)O)CC2)c2nnc(-c3ccc(OC)nc3)cc21` (stereo unspecified), the figures for the Ratio IC50 in [1] and in data set [3] were 246 and 541, respectively. Half-maximal inhibition in data set [2] (IC50) required 0.02 nM.

As for `CCCOCCn1c(=O)nc(NCCN2CCOCC2)c2cnc(-c3ccc(OC)nc3)cc21`, the Ratio IC50 in data set [1] stood at 334; in data set [3], 9050. The IC50 in data set [2] is 0.08 nM.

With `CCCOCCn1c(=O)nc(N2CCN(CC(=O)O)CC2)c2nnc(-c3ccc(OC)nc3)cc21`, the Ratio IC50 in data set [1] amounted to 143; in data set [3], 1330. Further, half-maximal inhibition in data set [2] (IC50) required 0.1 nM.

In the case of `CCCOCCn1c(=O)c(NC2CCC(O)CC2)nc2ncc(-c3ccc(OC)nc3)cc21` (stereo unspecified), the results for the Ratio IC50 in data set [1] and in [3] were 48 and 675, respectively.

On to `CCCOCCn1c(=O)nc(N2CCC(CC(=O)O)CC2)c2nnc(-c3ccc(OC)nc3)cc21`, for which the results for the Ratio IC50 in data set [1] and in [3] were 254 and 1060, respectively. Moreover, inhibition in [2] was half-maximal at 0.04 nM (IC50).

As for `COc1ccc(-c2cc3c(nn2)c(NCC(=O)N(C)C)nc(=O)n3CCOCC(F)(F)F)cn1`, the Ratio IC50 in data set [1] turned out to be 2200; in data set [3] it was 4170. In data set [2], this compound gave an IC50 of 0.38 nM.

On to `CCCOCCn1c(=O)nc(N[C@H](C)C(=O)O)c2nnc(-c3ccc(OC)nc3)cc21`, for which the Ratio IC50 in [1] is 110; in data set [3] it was 76. The compound further had an IC50 in [2] of 0.13 nM.

On to `CCCOCCn1c(=O)nc(NCCOC(C)C)c2cnc(-c3ccc(OC)nc3)cc21`, for which the Ratio IC50 in data set [1] turned out to be 450; in data set [3], 9560. The compound further gave a half-inhibitory concentration (IC50) in [2] of 0.1 nM.

As for `CCCOCCn1c(=O)nc(N2CCCC(C(=O)O)C2)c2nnc(-c3ccc(OC)nc3)cc21` (stereo unspecified), the Ratio IC50 came to 162 in data set [1] and 297 in [3]. The same compound displayed an IC50 in data set [2] of 0.06 nM.

Take `CCCOCCn1c(=O)nc(NCC(=O)N(C)C)c2nnc(-c3ccc(OC)nc3)cc21`: the figures for the Ratio IC50 in [1] and in data set [3] were 296 and 277, respectively. Besides, it took 0.44 nM to reach half-maximal inhibition in [2] (IC50).

One may read the Vd as a proportionality between amount in the body and measured concentration, not a real space. One may read the clearance as a measure of how efficiently the substance is removed, as volume per time. What is called solubility is the dissolved amount per volume that the medium holds. By bioavailability is commonly meant dose-corrected exposure relative to a reference, in per cent. The low end stands for poor availability, the high end for good availability. As to `CCCOCCn1c(=O)c(NC2CCC(O)CC2)nc2cnc(-c3ccc(OC)nc3)cc21` (stereo unspecified), the values for the volume of distribution (Vd) in data set [4] and in data set [8] were 1.35 L/kg and 3.5 L/kg, respectively. The clearance in data set [5] and in data set [9] was 5.5 mL/min/kg each time. For the same compound, the Ratio IC50 in [1] was determined as 200; in data set [3] it was 1320. The solubility in [6] amounted to 21 µM (≈ 9.52 µg/mL). This compound also displayed a Vdu in [7] of 96 L/kg. The compound also had a half-inhibitory concentration (IC50) in [2] of 0.05 nM. Moreover, the remaining at 1 h in [10] was determined as 84%. In addition, the bioavailability in [11] stood at 50%.

Take `CCOCCn1c(=O)nc(NC2CCC(O)CC2)c2nnc(-c3ccc(OC)nc3)cc21` (stereo unspecified): the IC50 in data set [2] turned out to be 0.36 nM.

Turning to `CCCOCCn1c(=O)nc(N2CCN(CCO)CC2)c2cnc(-c3ccc(OC)nc3)cc21`, the Ratio IC50 in data set [1] is 181; in data set [3], greater than 1450. This compound also came in with a 50% inhibitory concentration (IC50) in [2] of 1.38 nM.

Take `CCCOCCn1c(=O)nc(NC(C)(C)C(=O)O)c2nnc(-c3ccc(OC)nc3)cc21`: the Ratio IC50 is 145 in [1] and 129 in [3]. In addition, it took 0.05 nM to reach half-maximal inhibition in data set [2] (IC50).

With `CCCOCCn1c(=O)nc(NCCN2CCOCC2)c2nnc(-c3ccc(OC)nc3)cc21`, the figures for the Ratio IC50 in data set [1] and in data set [3] were 573 and 6820, respectively. The same compound came in with a 50% inhibitory concentration (IC50) in data set [2] of 0.09 nM.

With `CCCOCCn1c(=O)nc(NC2CCC(O)CC2)c2cnc(-c3ccc(OC)nc3)cc21` (stereo unspecified), the results for the Ratio IC50 in data set [1] and in data set [3] were 675 and 3950, respectively. The same compound returned a concentration for half-maximal inhibition (IC50) in [2] of 0.05 nM.

As for `CCCOCCn1c(=O)nc(N2CCC(O)CC2)c2nnc(-c3ccc(OC)nc3)cc21`, the Ratio IC50 in data set [1] worked out at 194; in [3], 240. This compound returned an IC50 in data set [2] of 0.28 nM.

For `CCCOCCn1c(=O)nc(N[C@@H]2CCCC[C@H]2C(=O)O)c2nnc(-c3ccc(OC)nc3)cc21` (racemic), the figures for the Ratio IC50 in [1] and in [3] were 47 and 1390, respectively. The IC50 in data set [2] turned out to be 0.27 nM.

As to `CCCOCCn1c(=O)nc(NCCO)c2nnc(-c3ccc(OC)nc3)cc21`, the values for the Ratio IC50 in [1] and in [3] were 290 and 240, respectively. Also, it took 0.22 nM to reach half-maximal inhibition in [2] (IC50).

Take `CCCOCCn1c(=O)c(NCCN2CCOCC2)nc2cnc(-c3ccc(OC)nc3)cc21`: the results for the Ratio IC50 in data set [1] and in [3] were 158 and 4860, respectively.

In turn, `COc1ccc(-c2cc3c(nn2)c(NC2CCC(O)CC2)nc(=O)n3CCOCC(F)(F)F)cn1` (stereo unspecified) gave an IC50 in data set [2] of 0.04 nM.

Take `CCCOCCn1c(=O)nc(N[C@@H]2CCCC[C@@H]2C(=O)O)c2nnc(-c3ccc(OC)nc3)cc21` (racemic): the Ratio IC50 in [1] stood at 110; in [3] it was 296. The compound also showed an IC50 in data set [2] of 0.02 nM.

For the compound `CCCOCCn1c(=O)nc(NC2CCNCC2)c2nnc(-c3ccc(OC)nc3)cc21`, the Ratio IC50 came out at 576 in data set [1] and 1530 in [3]. Besides, the IC50 in data set [2] came to 1.31 nM.

As to `CCCOCCn1c(=O)nc(N2CCC(C(=O)O)CC2)c2nnc(-c3ccc(OC)nc3)cc21`, the figures for the Ratio IC50 in data set [1] and in data set [3] were 119 and 532, respectively. For the same compound, in data set [2], it took 0.01 nM to reach half-maximal inhibition (IC50).

With `CCCOCCn1c(=O)nc(NC2CCC(O)CC2)c2ncc(-c3ccc(OC)nc3)cc21` (stereo unspecified), the Ratio IC50 stood at 1020 in [1] and 3830 in data set [3]. Also, in data set [2], the IC50 was determined as 0.1 nM.

`CCCOCCn1c(=O)nc(NCCC(=O)O)c2nnc(-c3ccc(OC)nc3)cc21`: the figures for the Ratio IC50 in [1] and in data set [3] were 139 and 250, respectively. The compound further showed an IC50 in data set [2] of 0.05 nM.

With `CCCOCCn1c(=O)nc(N2CCN(CCO)CC2)c2nnc(-c3ccc(OC)nc3)cc21`, the Ratio IC50 came out at 124 in data set [1] and 834 in data set [3]. The compound further had an IC50 in data set [2] of 1.3 nM.

Consider `CCOCCn1c(=O)nc(NCC(=O)N(C)C)c2nnc(-c3ccc(OC)nc3)cc21`, for which the Ratio IC50 in data set [1] is 119; in data set [3], 199. In addition, the IC50 in data set [2] stood at 1.47 nM.

The values above are taken from ChEMBL document CHEMBL1914420, “Investigation of the pyrazinones as PDE5 inhibitors: evaluation of regioisomeric projections into the solvent region” (Bioorg Med Chem Lett, 2011).
